Source: PubChem BioAssay
RAD52 inh = blocks human RAD52 DNA annealing; inhibition, % at 18.7 µM; 0.46% of 360,000 active; P43351; recombinant RAD52 DNA annealing, FRET fluorescence;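 active means every replicate showing at least 50% inhibition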
Glyco luc inh = blocks N-linked glycosylation in D54 reporter cells; D54 ERlucT glycosylation luciferase reporter, 24 h; percent of 100 nM tunicamycin response; reporter increase, % at 12.5 µM; 0.23% of 360,000 active;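 active means mean luciferase reporter signal, scaled so untreated is 0 and the glycosylation-blocking control 100, at or above a set limit in every replicate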;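 further: luciferase carries N-glycosylation sites so blocking glycosylation raises the light; 0% = median of neutral control wells and 100% = median of 100 nM tunicamycin wells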
RAD54 inh = RAD54 (human) branch migration inhibition; inhibition, % at 10.4 µM; AID 602329; 0.14% of 360,000 active; Q92698; RAD54 Holliday junction branch migration, FAM/BHQ fluorescence;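 active means mean normalized replicate activity at least 40 and at least half of replicates scoring 40 or more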;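 further: 0% = median of neutral control wells and 100% = median of positive control wells; inhibitors cause a drop in the FAM fluorescence signal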
AF4-AF9 inh = MLL-AF4/AF9 protein interaction inhibition. AlphaScreen, biotin-AF4 peptide binding to FLAG-AF9. 0.47% of 350,000 active. inhibition, % at 10 µM. P42568;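 active means every replicate reaching a set inhibition limit, whatever the replicate mean, cut at about 25% in these data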;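 further: 0% = plate neutral control median and 100% = total signal loss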
FN deposit inh = fibronectin deposition inhibition; 0.086% of 350,000 active; AID 743247; AH1F fibroblasts, Alexa488-fibronectin deposition fluorescence, overnight; inhibition, % at 12.6 µM;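 active means mean inhibition across replicates of 30% or more, regardless of how many single replicates reach that level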;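 further: positive control wells lacked labelled fibronectin entirely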
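Assay system: AH1F fibroblast monolayer, labelled fibronectin deposition. Amount: 10000 cells per well. Also added: labelled fibronectin 24 nM. Compound: single-point pinned compound. Incubation: cell attachment 1 h, compound and FN exposure overnight. Detection: fluorescence after three HBSS washes, excitation 485 nm, emission 525 nm. Read-out: inhibition of fibronectin deposition signal.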
NSD2 inh = blocks human histone methyltransferase NSD2; 0.54% of 310,000 active; NSD2 peptide methylation, AlphaScreen, 120 min; inhibition, % at 12.5 µM; AID 743445; O96028; in the data active means inhibition above about 50%
An asterisk follows results filed as active. This is a sample that favours compounds with a hit; in the whole collection about 1.2% have one here.

For Cc1ccc(-c2ccc(C3[C@@H]4CN(S(=O)(=O)c5cccc(C)c5)C[C@H]3N4)cc2)cc1 (some centres undefined) the results were RAD52 inh 97.6* and AF4-AF9 inh -3.2.
`COc1ccc2cc1Oc1ccc(cc1)C[C@H]1c3c(cc(OC)c4c3Oc3c(ccc5c3[C@H](C2)N(C)CC5)O4)CCN1C` gave Glyco luc inh -14.1 and RAD54 inh 74.4*.
For CN1CCc2c(sc(NC(=O)c3ccc4ccccc4c3)c2C(N)=O)C1 the results were Glyco luc inh -11.8, RAD54 inh inconclusive and NSD2 inh -0.8.
For COc1ccc(C=CC(=O)c2ccc(OC)c(OC)c2O)cc1OC the results were RAD52 inh -0.6, Glyco luc inh 36.6*, RAD54 inh -3.8, AF4-AF9 inh 16.1, FN deposit inh 13.5 and NSD2 inh 4.5.
COc1ccc(CN(C)C[C@@H]2Oc3ccc(NC(=O)Nc4ccc5c(c4)OCO5)cc3C(=O)N([C@@H](C)CO)C[C@H]2C)cc1 was read as RAD52 inh 15.0, RAD54 inh 61.3* and AF4-AF9 inh 19.9.
`O=C(NC1CCCC1)N1CCCCN2[C@H](CO)[C@H](c3ccc(-c4ccccc4)cc3)[C@H]2C1` gave RAD52 inh 13.8, RAD54 inh -3.5 and AF4-AF9 inh 1.6.
Screening O=C(O)c1cccc(N2C(=O)C=CC2=O)c1 returned RAD52 inh -22.6, Glyco luc inh -1.8, RAD54 inh 5.0, AF4-AF9 inh -4.9, FN deposit inh 2.9 and NSD2 inh 23.1.
Screening CCCC(=O)Nc1ccc2c(c1)C(=O)N(C)C[C@H](OC)[C@@H](C)CN(C(=O)c1ccccc1F)[C@@H](C)CO2 returned RAD52 inh 0.4, RAD54 inh -8.3, AF4-AF9 inh 0.7 and FN deposit inh -0.5.
`COc1ccc(NC(=O)Nc2ccc3c(c2)C(=O)N([C@@H](C)CO)C[C@@H](C)[C@H](CN(C)S(=O)(=O)c2ccc(Cl)cc2)OCCCC[C@@H](C)O3)cc1` gave RAD52 inh 23.1, RAD54 inh 2.5, AF4-AF9 inh 4.6 and FN deposit inh -13.4.
For C[C@@H]1CCCCO[C@H](CN(C)Cc2ccc(C(=O)Nc3ccccc3N)cc2)[C@@H](C)CN([C@H](C)CO)C(=O)c2cc(NS(=O)(=O)c3ccc(F)cc3)ccc2O1 the results were RAD52 inh 58.8*, RAD54 inh 2.3, AF4-AF9 inh -4.5 and FN deposit inh -25.2.
For Oc1cc(Nc2ccncc2)cc2cccnc12 the results were RAD52 inh -39.3, Glyco luc inh -8.1, RAD54 inh 11.3, AF4-AF9 inh 70.0* and FN deposit inh -10.1.
Screening COc1cc(/C=C/C(=O)OCC(=O)N2CCCC2)ccc1OCC#N returned RAD52 inh -3.8, Glyco luc inh 0.7, RAD54 inh 2.6, AF4-AF9 inh 31.2*, FN deposit inh 15.1 and NSD2 inh -2.5.
COc1ccc2c3c([nH]c2c1)[C@@H](CO)N(C(=O)c1ccccc1)CC31CCN(C(=O)NC(C)C)CC1 was read as RAD52 inh -1.7 and AF4-AF9 inh 2.2.
Screening C[C@H]1CN([C@@H](C)CO)C(=O)c2c(c3ccccc3n2C)-c2ccccc2CO[C@H]1CN(C)Cc1ccc2c(c1)OCCN2C returned RAD52 inh 41.7, AF4-AF9 inh 43.6* and FN deposit inh 5.8.
For COc1ccc2c(c1)N(C)/C(=C/c1cccc[n+]1C)S2 the results were RAD52 inh 24.4, Glyco luc inh 8.3, RAD54 inh 51.1*, AF4-AF9 inh 1.0, FN deposit inh -18.6 and NSD2 inh 9.3.
O=C(C[C@@H]1C=C[C@H](NC(=O)c2ccc3c(c2)OCO3)[C@H](CO)O1)NCc1ccc(Cl)cc1 was read as RAD52 inh -13.3, RAD54 inh 1.4 and AF4-AF9 inh -1.3.
`CCN(CC)S(=O)(=O)N1CCC(C(=O)NCc2ccc(C)cc2)CC1` gave Glyco luc inh -0.1, RAD54 inh -1.0, FN deposit inh 1.1 and NSD2 inh -0.4.
O=C(Cc1ccccn1)N[C@H]1CC[C@H](CCn2cc(-c3ccc(F)cc3)nn2)O[C@@H]1CO was read as RAD52 inh 4.4, AF4-AF9 inh -2.9 and FN deposit inh 5.0.
Screening C[C@H](CO)N1C[C@H](C)[C@@H](CN(C)Cc2ccc3c(c2)OCCN3C)OCc2ccccc2-c2c(n(C)c3ccccc23)C1=O returned RAD52 inh 24.4, AF4-AF9 inh 30.8* and FN deposit inh 3.9.
`CCc1ccc(/C=C2\SC(=S)N(CCCC(=O)N3CCN(C)CC3)C2=O)cc1` gave RAD52 inh -56.8, Glyco luc inh -0.4, RAD54 inh 5.0, AF4-AF9 inh 33.4*, FN deposit inh 13.4 and NSD2 inh 33.6.
COc1cc(/C=C/C(=O)c2ccc(Cl)s2)cc(OC)c1O was read as Glyco luc inh inconclusive, RAD54 inh -3.9 and NSD2 inh 12.1.
`Cc1ccc(S(=O)(=O)Nc2ccc3c(c2)CC(=O)N([C@H](C)CO)C[C@H](C)[C@@H](CN(C)Cc2ccc(-c4ccccc4)cc2)O3)cc1` gave RAD52 inh 67.0*, RAD54 inh 2.6, AF4-AF9 inh 5.7 and FN deposit inh -1.1.
CNC[C@@H]1OCCCC[C@@H](C)Oc2ccc(NS(=O)(=O)c3ccccc3)cc2C(=O)N([C@@H](C)CO)C[C@H]1C was read as RAD52 inh -73.9, RAD54 inh 4.9 and AF4-AF9 inh -7.9.
CN(C)C(=O)[C@H]1[C@H](CO)[C@H]2Cn3c(ccc(-c4cccnc4)c3=O)[C@H]2N1Cc1ccccc1F was read as RAD52 inh -6.6, RAD54 inh -6.5 and AF4-AF9 inh 0.3.
Screening Clc1ccc2c(N/N=C/c3cccnc3)ccnc2c1 returned RAD52 inh -7.8, Glyco luc inh 5.0, RAD54 inh 70.9*, AF4-AF9 inh 1.2, FN deposit inh -3.2 and NSD2 inh -1.7.
Screening CC1=CC(C)(C)N2C(=O)C(=O)c3cc(OC(=O)c4ccco4)cc1c32 returned RAD52 inh -2.3, Glyco luc inh 11.1, AF4-AF9 inh 30.9*, FN deposit inh 10.8 and NSD2 inh 1.5.
O=C(C1CC1)N1[C@H](CO)[C@@H]2c3ccccc3N(S(=O)(=O)c3ccccc3)C[C@@H]21 was read as RAD52 inh 8.6, RAD54 inh -0.9, AF4-AF9 inh -2.9 and FN deposit inh 3.6.
O=C(Cc1ccc(NS(=O)(=O)c2ccc(F)cc2)cc1)NCc1ccccc1 was read as Glyco luc inh -4.6 and RAD54 inh -2.3.
Screening CO[C@@H]1CN(C)C(=O)c2ccc(NC(=O)C3CC3)cc2OC[C@H](C)N(Cc2ccncc2)C[C@@H]1C returned RAD52 inh -0.6, RAD54 inh -9.3, AF4-AF9 inh -7.2 and FN deposit inh -8.5.
